The source of these data is PMC2741613 (Journal of the American Chemical Society, 2009).

Some results are limits rather than exact numbers.

One assay has as its target T1, TC-PTP (Homo sapiens, UniProt P17706).
T1 sequence (P17706 1-415): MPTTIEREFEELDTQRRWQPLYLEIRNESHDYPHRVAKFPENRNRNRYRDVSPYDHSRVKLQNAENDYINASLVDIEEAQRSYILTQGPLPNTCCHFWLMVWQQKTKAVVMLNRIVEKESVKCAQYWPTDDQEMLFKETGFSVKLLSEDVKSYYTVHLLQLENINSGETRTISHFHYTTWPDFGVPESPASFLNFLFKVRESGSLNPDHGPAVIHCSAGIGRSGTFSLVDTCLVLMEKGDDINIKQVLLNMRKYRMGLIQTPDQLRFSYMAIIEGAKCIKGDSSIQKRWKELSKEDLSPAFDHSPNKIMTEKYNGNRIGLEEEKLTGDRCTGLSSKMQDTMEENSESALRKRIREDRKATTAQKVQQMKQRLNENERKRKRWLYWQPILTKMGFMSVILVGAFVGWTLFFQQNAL
Description: TC-PTP-catalyzed pNPP hydrolysis inhibition. The format is biochemical. The method in brief:
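IC50: enzyme added last (10 nM or 0.4 nM final) to 2 mM pNPP (Km) plus varied test compound, 30 min at room temperature, NaOH quench, A405. Reversibility: enzyme preincubated with test compound 30 min before pNPP. Mode/Ki: 0.4 nM enzyme, varied pNPP and inhibitor, kinetic fit.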

A further assay has as its target T2, PTP1B (Homo sapiens, UniProt P18031).
T2 sequence (P18031 1-435): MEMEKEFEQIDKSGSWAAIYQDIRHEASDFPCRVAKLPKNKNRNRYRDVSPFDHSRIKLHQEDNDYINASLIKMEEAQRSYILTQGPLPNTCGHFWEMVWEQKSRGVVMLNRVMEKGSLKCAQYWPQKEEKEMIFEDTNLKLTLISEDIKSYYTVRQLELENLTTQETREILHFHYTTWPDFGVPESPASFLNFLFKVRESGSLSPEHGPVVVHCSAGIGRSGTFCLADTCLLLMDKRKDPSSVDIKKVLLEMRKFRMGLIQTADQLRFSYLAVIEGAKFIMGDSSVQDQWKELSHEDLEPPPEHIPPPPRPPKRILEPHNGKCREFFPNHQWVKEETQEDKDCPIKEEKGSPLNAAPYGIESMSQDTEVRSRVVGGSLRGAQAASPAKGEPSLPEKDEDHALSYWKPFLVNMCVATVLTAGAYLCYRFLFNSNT
Description: PTP activity assay with pNPP, PTP1B. The format is biochemical. A digest of the protocol: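 Reactions started by adding enzyme (2 nM final) to mixtures with varied pNPP and varied test compound. Rates fitted with an enzyme-kinetics model to give Ki and mode of inhibition.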

The next assay has as its target T3, He-PTP (Homo sapiens, UniProt P35236).
T3 sequence (P35236 1-360): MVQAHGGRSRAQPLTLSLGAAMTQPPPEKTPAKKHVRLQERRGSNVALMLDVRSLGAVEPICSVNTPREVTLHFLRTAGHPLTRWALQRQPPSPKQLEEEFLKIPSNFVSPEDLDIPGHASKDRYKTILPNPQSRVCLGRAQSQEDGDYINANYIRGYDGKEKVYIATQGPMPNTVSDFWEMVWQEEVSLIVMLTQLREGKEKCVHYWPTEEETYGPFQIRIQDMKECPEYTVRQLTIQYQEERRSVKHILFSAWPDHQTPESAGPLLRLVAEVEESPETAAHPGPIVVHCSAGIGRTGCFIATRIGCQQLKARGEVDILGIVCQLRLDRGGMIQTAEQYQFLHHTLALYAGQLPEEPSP
Description: PTP activity assay with pNPP, He-PTP. The format is biochemical. The method in brief: (§1)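 Reactions started by adding enzyme to mixtures with various pNPP and test-compound concentrations. Rates were fitted with an enzyme-kinetics model for Ki.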

A further assay concerns the target T4, PTP-Meg2 (Homo sapiens, UniProt P43378).
T4 sequence (P43378 1-593): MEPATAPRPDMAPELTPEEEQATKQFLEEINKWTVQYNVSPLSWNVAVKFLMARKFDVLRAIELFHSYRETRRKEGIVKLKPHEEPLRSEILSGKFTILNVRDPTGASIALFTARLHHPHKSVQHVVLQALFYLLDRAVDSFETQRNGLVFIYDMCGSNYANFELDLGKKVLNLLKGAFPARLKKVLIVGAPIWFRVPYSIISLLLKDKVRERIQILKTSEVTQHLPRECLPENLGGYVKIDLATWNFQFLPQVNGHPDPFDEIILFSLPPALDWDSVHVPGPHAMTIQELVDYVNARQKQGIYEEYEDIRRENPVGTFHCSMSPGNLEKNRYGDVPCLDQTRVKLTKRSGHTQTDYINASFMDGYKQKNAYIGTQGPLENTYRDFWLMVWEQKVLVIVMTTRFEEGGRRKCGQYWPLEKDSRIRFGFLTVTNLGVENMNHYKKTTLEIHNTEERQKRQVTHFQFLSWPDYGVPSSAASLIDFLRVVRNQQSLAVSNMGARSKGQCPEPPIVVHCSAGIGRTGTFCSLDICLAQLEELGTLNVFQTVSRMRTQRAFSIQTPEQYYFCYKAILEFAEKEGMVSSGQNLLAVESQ
Description: PTP activity assay with pNPP, PTP-Meg2. The assay is classed as biochemical. A digest of the protocol: as §1

Another assay deals with LAR (Homo sapiens, UniProt P10586). Description: PTP activity assay with pNPP, LAR. The format is biochemical. A digest of the protocol:
as §1

In a further assay the target is T5, VHX (Homo sapiens, UniProt Q9NRW4).
T5 sequence (Q9NRW4 1-184): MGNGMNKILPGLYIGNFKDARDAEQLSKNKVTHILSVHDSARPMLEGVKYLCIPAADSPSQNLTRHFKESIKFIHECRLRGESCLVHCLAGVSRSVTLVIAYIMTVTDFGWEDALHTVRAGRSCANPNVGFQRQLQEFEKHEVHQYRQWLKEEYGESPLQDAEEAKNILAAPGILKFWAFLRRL
The assay can be described thus: PTP activity assay with pNPP, VHX. The assay is classed as biochemical. A digest of the protocol: as §1

The test system of assay [1] is pSrc416 in PTP1B−/− mouse embryo fibroblast cells. The assay can be described thus: Src phosphorylation at Tyr416 in cells. The assay is classed as cell-based. The following applies: treated for two hours, various concentrations. A digest of the protocol:
(§2)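 PTP1B−/− mouse embryo fibroblasts at 80% confluence were exposed to test compound for two hours, then lysed and cleared at 15,000 rpm for 10 min. 30 μg total protein run on SDS-PAGE and blotted to PVDF. Probed with anti-pSrc416, anti-pSrc527 and anti-Src antibodies, HRP-conjugated secondaries.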

Assay [2] has as its system pSrc527 in PTP1B−/− mouse embryo fibroblast cells. Description: Src phosphorylation at Tyr527 in cells. The format is cell-based. The following applies: treated for two hours, various concentrations. A digest of the protocol: as §2

LAR, sequence (P10586 30-1907, species assumed): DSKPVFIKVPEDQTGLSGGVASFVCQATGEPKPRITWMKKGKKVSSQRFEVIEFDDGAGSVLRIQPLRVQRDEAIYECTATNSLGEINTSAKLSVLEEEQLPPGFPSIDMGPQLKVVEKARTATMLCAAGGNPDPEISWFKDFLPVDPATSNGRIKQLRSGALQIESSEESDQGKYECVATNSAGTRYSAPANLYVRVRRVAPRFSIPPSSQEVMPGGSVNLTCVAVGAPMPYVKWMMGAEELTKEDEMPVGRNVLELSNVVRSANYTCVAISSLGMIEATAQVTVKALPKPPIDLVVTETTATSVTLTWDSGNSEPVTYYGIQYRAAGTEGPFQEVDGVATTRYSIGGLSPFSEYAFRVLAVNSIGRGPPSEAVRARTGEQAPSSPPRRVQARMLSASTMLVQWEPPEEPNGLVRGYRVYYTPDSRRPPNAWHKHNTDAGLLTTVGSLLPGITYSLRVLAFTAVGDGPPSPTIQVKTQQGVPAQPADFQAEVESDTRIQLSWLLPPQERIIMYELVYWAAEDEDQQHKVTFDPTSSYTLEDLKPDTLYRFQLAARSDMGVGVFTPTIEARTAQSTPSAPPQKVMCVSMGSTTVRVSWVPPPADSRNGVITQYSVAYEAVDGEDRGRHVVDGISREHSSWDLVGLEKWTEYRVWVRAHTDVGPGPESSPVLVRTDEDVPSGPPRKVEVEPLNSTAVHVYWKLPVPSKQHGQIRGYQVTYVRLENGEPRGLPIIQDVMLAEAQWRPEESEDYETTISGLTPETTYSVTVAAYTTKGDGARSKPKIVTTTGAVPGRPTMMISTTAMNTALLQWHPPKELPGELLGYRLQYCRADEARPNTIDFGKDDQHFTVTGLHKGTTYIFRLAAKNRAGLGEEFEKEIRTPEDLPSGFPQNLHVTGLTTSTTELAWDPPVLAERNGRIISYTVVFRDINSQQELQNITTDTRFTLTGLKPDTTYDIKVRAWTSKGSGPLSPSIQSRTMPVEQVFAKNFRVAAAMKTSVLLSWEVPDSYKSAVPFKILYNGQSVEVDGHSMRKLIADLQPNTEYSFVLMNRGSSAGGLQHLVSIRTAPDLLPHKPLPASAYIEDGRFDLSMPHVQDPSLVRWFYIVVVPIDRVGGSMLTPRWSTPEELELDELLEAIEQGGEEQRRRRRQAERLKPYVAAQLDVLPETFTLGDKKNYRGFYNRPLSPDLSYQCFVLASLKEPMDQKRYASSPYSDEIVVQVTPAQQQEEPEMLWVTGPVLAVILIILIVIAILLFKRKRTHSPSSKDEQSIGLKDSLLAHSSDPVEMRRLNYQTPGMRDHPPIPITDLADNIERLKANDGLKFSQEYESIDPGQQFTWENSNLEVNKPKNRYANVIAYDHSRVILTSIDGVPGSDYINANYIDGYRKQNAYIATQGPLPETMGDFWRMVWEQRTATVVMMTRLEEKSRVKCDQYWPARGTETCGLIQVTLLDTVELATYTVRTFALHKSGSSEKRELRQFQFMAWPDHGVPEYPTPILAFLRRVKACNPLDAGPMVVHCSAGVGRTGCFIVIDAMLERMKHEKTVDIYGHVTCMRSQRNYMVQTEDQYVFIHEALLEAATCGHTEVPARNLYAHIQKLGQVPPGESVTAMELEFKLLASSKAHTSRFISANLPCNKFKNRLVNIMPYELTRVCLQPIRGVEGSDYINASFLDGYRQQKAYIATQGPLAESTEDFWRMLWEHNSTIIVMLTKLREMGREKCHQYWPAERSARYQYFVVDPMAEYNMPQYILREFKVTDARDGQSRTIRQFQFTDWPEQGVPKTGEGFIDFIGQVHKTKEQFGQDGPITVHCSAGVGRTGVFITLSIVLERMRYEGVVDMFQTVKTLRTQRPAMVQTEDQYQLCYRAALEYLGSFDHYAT

Consider `CCc1ccc(C(=O)NCCCC[C@H](NC(=O)[C@H](Cc2ccc(C(F)(F)P(=O)(O)O)cc2)NC(=O)[C@H](Cc2ccccc2)NC(=O)CO[C@H]2C[C@@H](C)CC[C@@H]2C(C)C)C(N)=O)cc1` [Compound 8], for which the “reversibility of TC-PTP inhibition” value at TC-PTP (IC50 without or with 30 min preincubation) is listed as “reversible”. Also, the “mode of TC-PTP inhibition” value on TC-PTP (Lineweaver-Burk analysis, pNPP) is recorded as “competitive”. Also, the Ki was 4.3 ± 0.2 nM at TC-PTP (TC-PTP, pNPP substrate); 34 ± 2.8 nM on PTP1B (PTP1B); over 1000 nM at He-PTP; over 1000 nM on PTP-Meg2; over 1000 nM at LAR; over 1000 nM at VHX. Further, the “selectivity for TC-PTP over PTP1B” value on PTP1B (TC-PTP versus PTP1B) came out at 8 fold. Also, the “effect on pSrc416 phosphorylation” value in assay [1] is listed as “dose-dependent increase”. Moreover, the “effect on pSrc527 phosphorylation” value in assay [2] is recorded as “no significant change”.

In general, Ki refers to the dissociation constant of the complex between target and ligand, obtained from inhibition or displacement. Read a high Ki as weaker binding.
